Assay outcomes: PubChem BioAssay, Johns Hopkins Ion Channel Center
KCNK3 inh: human KCNK3 channel inhibition, primary screen; O14649; CHO-KCNK3 thallium flux, FluxOR fluorescence; hits give low values; B-score at 10 µM; actives 0.84% (n = 340,000);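 active means B-score under library mean minus 4 SD, starting fluorescence ratio at most library mean plus 5 SD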;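 further: more negative B-score means stronger inhibition of thallium flux through KCNK3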
KCNQ1 block: human KCNQ1 channel inhibition; P51787; CHO-K1 KCNQ1, FluxOR thallium flux fluorescence; hits give high values; B-score at 10 µM; actives 1.3% (n = 310,000);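 active means compounds whose thallium flux B-score, printed positive for inhibition, exceeds three library SD while starting fluorescence stays within three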;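 further: channel opened by potassium depolarization with thallium stimulus after 20 min compound exposure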
hERG protect: hERG (human) protection from proarrhythmic block; Q12809; CHO-hERG, FluxOR thallium flux, dofetilide IC70 present; activation (rescue from dofetilide block), less the hit threshold, % at 10 µM; actives 0.51% (n = 310,000);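 active means activation above the mean of controls blocked by dofetilide plus 5 SD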;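 further: thallium influx through hERG after potassium depolarization seen as dye fluorescence rise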
Target sequence (Q12809 whole entry, looked up): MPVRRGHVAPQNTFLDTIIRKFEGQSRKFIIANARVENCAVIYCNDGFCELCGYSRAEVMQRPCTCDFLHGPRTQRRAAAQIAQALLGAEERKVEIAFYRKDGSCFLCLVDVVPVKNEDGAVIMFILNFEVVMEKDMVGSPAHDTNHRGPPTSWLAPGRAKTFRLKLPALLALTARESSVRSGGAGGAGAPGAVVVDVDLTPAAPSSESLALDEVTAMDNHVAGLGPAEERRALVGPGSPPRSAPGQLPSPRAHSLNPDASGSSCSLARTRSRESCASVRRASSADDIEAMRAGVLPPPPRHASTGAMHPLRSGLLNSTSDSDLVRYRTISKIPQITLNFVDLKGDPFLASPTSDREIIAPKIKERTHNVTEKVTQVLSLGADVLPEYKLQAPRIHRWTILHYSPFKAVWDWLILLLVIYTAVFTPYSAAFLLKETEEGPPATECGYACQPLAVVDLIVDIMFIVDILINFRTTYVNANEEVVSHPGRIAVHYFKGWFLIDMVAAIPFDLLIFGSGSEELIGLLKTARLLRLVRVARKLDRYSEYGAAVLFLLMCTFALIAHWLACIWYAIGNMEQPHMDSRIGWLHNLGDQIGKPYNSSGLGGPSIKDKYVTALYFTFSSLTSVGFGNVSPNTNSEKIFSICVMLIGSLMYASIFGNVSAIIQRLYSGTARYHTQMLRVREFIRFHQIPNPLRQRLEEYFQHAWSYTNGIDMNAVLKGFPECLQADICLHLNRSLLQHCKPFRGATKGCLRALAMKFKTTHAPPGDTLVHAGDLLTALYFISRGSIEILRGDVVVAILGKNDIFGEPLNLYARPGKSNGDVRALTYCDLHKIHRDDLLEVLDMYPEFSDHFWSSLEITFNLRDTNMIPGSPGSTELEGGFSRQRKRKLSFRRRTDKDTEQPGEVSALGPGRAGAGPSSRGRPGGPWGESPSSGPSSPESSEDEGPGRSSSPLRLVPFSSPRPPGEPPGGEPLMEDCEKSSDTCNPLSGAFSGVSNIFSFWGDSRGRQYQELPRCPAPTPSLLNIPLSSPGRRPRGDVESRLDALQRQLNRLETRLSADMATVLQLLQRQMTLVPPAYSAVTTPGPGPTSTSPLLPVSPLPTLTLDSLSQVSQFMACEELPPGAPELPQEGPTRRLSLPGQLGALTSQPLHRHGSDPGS
KCNQ1 pot: human KCNQ1 channel potentiation or activation; AID 2648; actives 0.35% (n = 310,000); CHO-K1 KCNQ1, thallium flux FluxOR fluorescence; hits give high values; P51787; B-score at 10 µM;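 active means fluorescence ratio B-score, a plate-corrected score, at least three library SD, with initial intensity B-score within 5 SD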
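Doses: Single concentration per compound, DMSO matched to controls | Test system: KCNQ1-transfected CHO-K1 cells | Timing: 90 min dye loading and 20 min compound exposure, both at room temperature | Measured by: Kinetic FluxOR thallium fluorescence, 10-s 1-Hz baseline, 110-s post-stimulus read | Medium: Assay buffer with matched DMSO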
KCNK9 inh: inhibitors of human KCNK9 two-pore domain potassium channel; HEK293 KCNK9, FluxOR thallium flux fluorescence; hits give low values; actives 1.2% (n = 310,000); B-score at 10 µM;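 active means ratio B-score over 3 SD below the library mean, with starting fluorescence within 5 SD of its mean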;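 further: negative B-score means less thallium flux so channel inhibition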
* hit, by the source's call; i = inactive; nt = no result given. This is a sample that favours compounds with a hit; in the whole collection about 3.1% have one here.

SMILES | KCNK3 inh | KCNQ1 block | hERG protect | KCNQ1 pot | KCNK9 inh
Cc1nnc(NC(=O)CN2CCN(Cc3ccc(F)cc3Cl)CC2)s1 | i | i | 6.3* | i | i
CCc1nc(SCC(=O)N2CC(=O)Nc3ccccc32)c2c(C)c(C)sc2n1 | i | i | -11 | i | i
c1cc2c3c(cccc3c1)-c1cnccc1-2 | i | nt | nt | nt | nt
CN(C)CCCNc1oc(-c2ccccc2Cl)nc1S(=O)(=O)c1ccccc1 | i | nt | nt | nt | nt
COc1ccc(-n2cc(-c3ccc(C)cc3)[n+]3c2SCC3)cc1 | i | 7* | -19 | i | i
Cc1cc(NC(=O)c2cccs2)cc(-c2nc3ncccc3o2)c1O | i | i | -3 | i | -8*
CCCN(CCC)C(=O)CSc1nc2c(sc(=S)n2-c2ccc(OCC)cc2)c(=O)[nH]1 | i | 7* | -9 | i | i
Cc1ccc2nc(C3CCN(S(=O)(=O)c4ccc5ccccc5c4)CC3)[nH]c2c1 | i | i | -5 | 8* | i
CCn1c(SCc2ccc(C(=O)OC)o2)nc2sc3c(c2c1=O)CCCC3 | i | i | -6 | i | -7.9*
CCc1cccc(NC(=O)C2CCN(c3ncnc4sc(C)c(C)c34)CC2)c1 | -11* | nt | nt | nt | nt
O=C(O)COc1ccccc1/C=N/NC(=O)c1cccc(S(=O)(=O)N2CCOCC2)c1 | i | i | 5.4* | i | i
COc1ccc(C2(CNC(=O)CCC(=O)O)CCCC2)cc1 | i | i | -2 | i | i
COc1cccc(C(=O)NC2CCN(C(=O)N3c4ccccc4Sc4ccccc43)CC2)c1 | i | i | -19 | i | i
C=C(C)Cn1c(C)cc(C)c(S(=O)(=O)c2ccc(C)cc2)c1=O | i | i | -6 | i | -7.2*
CC1CC(C)C[N+](=C2C=C(N3CCCC3)CC(C)(C)C2)C1 (configuration not stated) | i | 8* | -17 | i | i
O=C(CCN1CCN(Cc2ccccc2)CC1)Nc1cccc(Cl)c1 | i | i | -20 | i | i
Cc1ccc(NC(=O)C2CC(Cl)=CCC2C(=O)O)c([N+](=O)[O-])c1 (configuration not stated) | i | i | -20 | i | i
CCCCCc1ccc(C(=O)CCCC)c(=S)[nH]1 | i | i | 35* | 17* | i
Cc1cc(Cl)c(S(=O)(=O)N/N=C/c2ccc3c(c2)OCO3)c(Cl)c1 | i | 10* | -11 | i | i
CCN(c1ccc(OC)cc1)S(=O)(=O)c1cc(-c2cc(C)no2)ccc1OC | i | i | -7 | i | i
Cc1ccc(C)c(-n2c(-c3ccc(Br)cc3)csc2=NC(=O)c2ccccc2F)c1 | i | i | -5 | i | -7.7*
Cc1cc(=O)oc2cc(NC(=O)c3cc(F)ccc3F)ccc12 | i | nt | nt | nt | nt
CCc1ccc(OCc2nnc(-c3ccccc3Br)o2)cc1 | -9.3* | nt | nt | nt | nt
COc1ccc(C(=O)NC(=S)NC(C)c2ccccc2)cc1 (configuration not stated) | i | i | -12 | i | i
COc1ccc(-c2noc(CSc3nnc(CCc4ccccc4)n3-c3ccccc3)n2)cc1OC | -9.7* | i | -12 | i | i
SMILES | KCNK3 inh | KCNQ1 block | hERG protect | KCNQ1 pot | KCNK9 inh
O=C1/C(=C\c2ccccc2)SC(=S)N1CCC(=O)N1CCCCC1CCO (configuration not stated) | i | i | -10 | i | i
CC(C)C[C@@H](CNCC(=O)[C@H](C)NC(=O)c1[nH]cnc1C(=O)N[C@H](CN)CC(C)C)NC(=O)c1nc[nH]c1C(=O)N[C@@H](C)C(=O)O | i | nt | nt | nt | nt
Cc1cccc(C(=O)NC(=S)NNC(=O)c2ccc(Cl)cc2)c1 | i | i | 9.1* | i | i
CC(C)(C)OC(=O)C[C@H]1C/C=C\C[C@@H](CC(=O)N[C@@H](CO)Cc2ccccc2)C(=O)N2CCC[C@@H]2COC1=O | i | nt | nt | nt | nt
Cc1ccc(Nc2nnc(-c3ccc(N4CCOCC4)c([N+](=O)[O-])c3)c3ccccc23)cc1 | i | 7* | -10 | i | i
CC(=O)c1ccc(NC(=O)C(C)N(C)CC(=O)Nc2ccc(N3CCOCC3)cc2)cc1 (configuration not stated) | i | i | 4.6* | i | i
Cc1ccccc1C(=O)NC1CC2CCCC(C1)N2C(=O)Nc1ccccc1 (configuration not stated) | i | i | -5 | i | i
COc1ccc(OCC(=O)NC(=S)Nc2ccc(N3CCOCC3)c(Cl)c2)cc1 | i | i | -9 | 13* | i
CCOC(=O)/C(C#N)=C1\Nc2ccccc2N=C1N(CC(C)C)CC(C)C | i | i | -18 | i | i
N=C1/C(=C\c2ccc(-c3cccc(Cl)c3)o2)C(=O)N=C2SC=C(c3ccccc3)N12 | i | i | -5 | 8* | i
CCOc1ccc(N2Nc3n[nH]c(N)c3N2)cc1 | i | i | 37* | i | i
C=CCn1c(=N)n(CC(=O)c2ccc(Br)s2)c2ccccc21 | i | i | -13 | i | i
CC1CCN(C(=O)/C(=C/c2ccccc2Cl)c2ccccc2)CC1 | i | i | -12 | i | -6.7*
CCCn1c(N)c(C(=O)CSc2nc3ccccc3s2)c(=O)[nH]c1=O | i | i | 5.4* | i | i
CC(CCc1ccccc1)NC(=O)c1cccs1 (configuration not stated) | i | i | 4.9* | i | i
O=C1C(=O)N(CCN2CCOCC2)C(c2cccnc2)/C1=C(/O)c1ccccc1 (configuration not stated) | nt | i | -8 | i | i
COc1ccc(C2c3ccsc3CCN2C(C)=O)cc1 (configuration not stated) | i | i | -13 | i | i
CCCCNc1c(C(=O)OCC)c(C)nc2c1cnn2CC | i | i | -5 | i | i
Cc1ccc(Nc2cc(C)nn2-c2nc(C)cc(=O)[nH]2)cc1 | i | i | 20* | 32* | i
Cc1cc(C)n(CCC(=O)N/N=C/c2ccc(Cl)c([N+](=O)[O-])c2)n1 | i | 7* | -12 | i | i
Cn1[nH]cc(C=NC(N)=O)c1=O | i | nt | nt | nt | nt
CCCN1C(=O)/C(=C\C=C2/C=CN(CC)c3ccccc32)SC1=S | i | i | -14 | i | i
CC1(C)SC(=S)N(/N=C/c2ccccc2)C1N(O)C(=O)Nc1ccc([N+](=O)[O-])cc1 (configuration not stated) | i | i | 5.8* | i | i
CCOc1ccc(-n2c(=S)sc3c(=O)n(-c4ccccc4)c(SC)nc32)cc1 | i | i | -3 | 8* | i
Cc1cc(C)c(S(=O)(=O)N/N=C/c2ccc3c(c2)OCO3)c(C)c1 | i | i | -10 | i | i
